Tests used:
MDA-MB-231 = assay: Growth inhibition of human MDA-MB-231 cells after 4 days by WST-8 assay; type: functional, cell-based; settings: MDA-MB-231, 96 h
In short: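 Cells used within 3 months of thaw. Breast cancer cells seeded at 3000 cells/well, then serially diluted compound added, cultured 4 days. Growth read by WST-8 (10% v/v final, 1−3 h, 450 nm). Readings normalized to DMSO-treated cells. IC50 by nonlinear regression.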

[1] = Plasma concentration in SCID mouse xenografted with human MDA-MB-231 cells at 50 mg/kg administered via oral gavage measured after 1 hr; type: ADME, organism-based
In short: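 Limited PK in SCID mice bearing MDA-MB-231 tumors, 50 mg/kg given by oral gavage. Plasma and tumor tissue drug levels measured at two time points per compound. Values are the mean of two mice/tumors per time point.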

RS4-11 = assay: Antitumor activity against human RS4:11 cells xenografted in SCID mouse assessed as tumor growth inhibition at 50 mg/kg administered via oral gavage measured on day 35; type: functional; settings: RS4-11, po, 840 h, read-out: TGI
In short: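 Each SCID mouse received a single dorsal subcutaneous tumor of 5 × 10⁶ RS4;11 or MDA-MB-231 cells in 50% Matrigel. At about 100 mm3, mice were randomised to treatment or vehicle control groups. Dosing was by oral gavage at the stated schedules. Tumor volume was L × W²/2, and body weight was tracked. TGI versus vehicle at end of treatment was tested by unpaired two-tailed t-test.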

Mus musculus = assay: Toxicity in SCID mouse xenografted with human MDA-MB-231 cells assessed as change in body weight at 10 to 50 mg/kg administered via oral gavage measured 2 to 3 times per week during compound dosing and measured weekly post treatment; type: organism-based; settings: in vivo
In short: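 Xenografts raised by subcutaneous dorsal injection of 5 × 10⁶ cells in 50% Matrigel into SCID mice, one tumor per mouse. Mice randomized to treatment or vehicle groups at about 100 mm3 tumor volume. Compounds given by oral gavage at the indicated dose-schedules, with percentage body-weight change tracked alongside tumor volume (L × W²/2).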

[2] = biological target: Bromodomain-containing protein 3 (Homo sapiens, UniProt Q15059); assay: Binding affinity to human BRD3 bromodomain 1 (P24 to E144 residues) expressed in bacterial expression system by BROMOscan assay
[3] = biological target: Bromodomain-containing protein 4 (Homo sapiens, UniProt O60885); assay: Binding affinity to human BRD4 bromodomain 2 (K333 to E460 residues) expressed in bacterial expression system by BROMOscan assay
[4] = biological target: ATPase family AAA domain-containing protein 2 (Homo sapiens, UniProt Q6PL18); assay: Binding affinity to human ATAD2A (Q981 to R1108 residues) expressed in bacterial expression system by BROMOScan assay
[5] = biological target: ATPase family AAA domain-containing protein 2B (Homo sapiens, UniProt Q9ULI0); assay: Binding affinity to human ATAD2B (Q955 to R1082 residues) expressed in bacterial expression system by BROMOScan assay
[6] = biological target: Bromodomain-containing protein 1 (Homo sapiens, UniProt O95696); assay: Binding affinity to human BRD1 (E556 to A688 residues) expressed in bacterial expression system by BROMOScan assay
Peregrin = Peregrin (Homo sapiens, UniProt P55201); assay: Binding affinity to human BRPF1 (E627 to G740 residues) expressed in bacterial expression system by BROMOScan assay
[7] = biological target: Bromodomain and PHD finger-containing protein 3 (Homo sapiens, UniProt Q9ULD4); assay: Binding affinity to human BRPF3 (E588 to G701 residues) expressed in bacterial expression system by BROMOScan assay
[8] = biological target: Nucleosome-remodeling factor subunit BPTF (Homo sapiens, UniProt Q12830); assay: Binding affinity to human FALZ (S2791 to H2911 residues) expressed in bacterial expression system by BROMOScan assay
[9] = biological target: Histone acetyltransferase KAT2B (Homo sapiens, UniProt Q92831); assay: Binding affinity to human PCAF (G715 to D831 residues) expressed in bacterial expression system by BROMOScan assay
[10] = biological target: Transcription initiation factor TFIID subunit 1-like (Homo sapiens, UniProt Q8IZX4); assay: Binding affinity to human TAF1L bromodomain 2 (Q1523 to D1654 residues) expressed in bacterial expression system by BROMOScan assay
[11] = biological target: Transcription initiation factor TFIID subunit 1 (Homo sapiens, UniProt P21675); assay: Binding affinity to human TAF1 bromodomain 2 (D1521 to D1656 residues) expressed in bacterial expression system by BROMOScan assay
[12] = biological target: Transcription intermediary factor 1-alpha (Homo sapiens, UniProt O15164); assay: Binding affinity to human TRIM24 (P790 to P977 residues) expressed in bacterial expression system by BROMOScan assay
[13] = biological target: E3 ubiquitin-protein ligase TRIM33 (Homo sapiens, UniProt Q9UPN9); assay: Binding affinity to human TRIM33-phd-bromo (D882 to A1087 residues) expressed in bacterial expression system by BROMOscan assay
Homo sapiens [14] = organism: Homo sapiens; assay: Selectivity index, ratio of Kd for human CECR2 (P423 to D543 residues) to Kd for human BRD2 bromodomain 1 (K71 to N194 residues)
Homo sapiens [15] = organism: Homo sapiens; assay: Selectivity index, ratio of Kd for human CECR2 (P423 to D543 residues) to Kd for human BRDT bromodomain 1 (N21 to E137 residues)
Homo sapiens [16] = organism: Homo sapiens; assay: Selectivity index, ratio of Kd for human CECR2 (P423 to D543 residues) to Kd for human BRDT bromodomain 2 (K250 to E382 residues)
Homo sapiens [17] = organism: Homo sapiens; assay: Selectivity index, ratio of Kd for human CECR2 (P423 to D543 residues) to Kd for human BRD4 bromodomain 2 (K333 to E460 residues)
Homo sapiens [18] = organism: Homo sapiens; assay: Selectivity index, ratio of Kd for human EP300 (A1040 to G1161 residues) to Kd for human BRD2 bromodomain 2 (E348 to D455 residues)
Homo sapiens [19] = organism: Homo sapiens; assay: Selectivity index, ratio of Kd for human EP300 (A1040 to G1161 residues) to Kd for human BRD3 bromodomain 1 (P24 to E144 residues)
Homo sapiens [20] = organism: Homo sapiens; assay: Selectivity index, ratio of Kd for human CREBBP (R1081 to G1197 residues) to Kd for human BRD2 bromodomain 1 (K71 to N194 residues)
Homo sapiens [21] = organism: Homo sapiens; assay: Selectivity index, ratio of Kd for human CREBBP (R1081 to G1197 residues) to Kd for human BRD2 bromodomain 2 (E348 to D455 residues)
Homo sapiens [22] = organism: Homo sapiens; assay: Selectivity index, ratio of Kd for human CREBBP (R1081 to G1197 residues) to Kd for human BRD3 bromodomain 2 (G306 to P416 residues)
Homo sapiens [23] = organism: Homo sapiens; assay: Selectivity index, ratio of Kd for human CREBBP (R1081 to G1197 residues) to Kd for human BRD4 bromodomain 2 (K333 to E460 residues)
[24] = biological target: Serine/threonine-protein kinase PLK4 (Homo sapiens, UniProt O00444); assay: Inhibition of human PLK4 using casein as substrate in presence of [gamma-33P]-ATP

Sequence of Transcription initiation factor TFIID subunit 1-like (Q8IZX4 whole entry, the tested form may be a part): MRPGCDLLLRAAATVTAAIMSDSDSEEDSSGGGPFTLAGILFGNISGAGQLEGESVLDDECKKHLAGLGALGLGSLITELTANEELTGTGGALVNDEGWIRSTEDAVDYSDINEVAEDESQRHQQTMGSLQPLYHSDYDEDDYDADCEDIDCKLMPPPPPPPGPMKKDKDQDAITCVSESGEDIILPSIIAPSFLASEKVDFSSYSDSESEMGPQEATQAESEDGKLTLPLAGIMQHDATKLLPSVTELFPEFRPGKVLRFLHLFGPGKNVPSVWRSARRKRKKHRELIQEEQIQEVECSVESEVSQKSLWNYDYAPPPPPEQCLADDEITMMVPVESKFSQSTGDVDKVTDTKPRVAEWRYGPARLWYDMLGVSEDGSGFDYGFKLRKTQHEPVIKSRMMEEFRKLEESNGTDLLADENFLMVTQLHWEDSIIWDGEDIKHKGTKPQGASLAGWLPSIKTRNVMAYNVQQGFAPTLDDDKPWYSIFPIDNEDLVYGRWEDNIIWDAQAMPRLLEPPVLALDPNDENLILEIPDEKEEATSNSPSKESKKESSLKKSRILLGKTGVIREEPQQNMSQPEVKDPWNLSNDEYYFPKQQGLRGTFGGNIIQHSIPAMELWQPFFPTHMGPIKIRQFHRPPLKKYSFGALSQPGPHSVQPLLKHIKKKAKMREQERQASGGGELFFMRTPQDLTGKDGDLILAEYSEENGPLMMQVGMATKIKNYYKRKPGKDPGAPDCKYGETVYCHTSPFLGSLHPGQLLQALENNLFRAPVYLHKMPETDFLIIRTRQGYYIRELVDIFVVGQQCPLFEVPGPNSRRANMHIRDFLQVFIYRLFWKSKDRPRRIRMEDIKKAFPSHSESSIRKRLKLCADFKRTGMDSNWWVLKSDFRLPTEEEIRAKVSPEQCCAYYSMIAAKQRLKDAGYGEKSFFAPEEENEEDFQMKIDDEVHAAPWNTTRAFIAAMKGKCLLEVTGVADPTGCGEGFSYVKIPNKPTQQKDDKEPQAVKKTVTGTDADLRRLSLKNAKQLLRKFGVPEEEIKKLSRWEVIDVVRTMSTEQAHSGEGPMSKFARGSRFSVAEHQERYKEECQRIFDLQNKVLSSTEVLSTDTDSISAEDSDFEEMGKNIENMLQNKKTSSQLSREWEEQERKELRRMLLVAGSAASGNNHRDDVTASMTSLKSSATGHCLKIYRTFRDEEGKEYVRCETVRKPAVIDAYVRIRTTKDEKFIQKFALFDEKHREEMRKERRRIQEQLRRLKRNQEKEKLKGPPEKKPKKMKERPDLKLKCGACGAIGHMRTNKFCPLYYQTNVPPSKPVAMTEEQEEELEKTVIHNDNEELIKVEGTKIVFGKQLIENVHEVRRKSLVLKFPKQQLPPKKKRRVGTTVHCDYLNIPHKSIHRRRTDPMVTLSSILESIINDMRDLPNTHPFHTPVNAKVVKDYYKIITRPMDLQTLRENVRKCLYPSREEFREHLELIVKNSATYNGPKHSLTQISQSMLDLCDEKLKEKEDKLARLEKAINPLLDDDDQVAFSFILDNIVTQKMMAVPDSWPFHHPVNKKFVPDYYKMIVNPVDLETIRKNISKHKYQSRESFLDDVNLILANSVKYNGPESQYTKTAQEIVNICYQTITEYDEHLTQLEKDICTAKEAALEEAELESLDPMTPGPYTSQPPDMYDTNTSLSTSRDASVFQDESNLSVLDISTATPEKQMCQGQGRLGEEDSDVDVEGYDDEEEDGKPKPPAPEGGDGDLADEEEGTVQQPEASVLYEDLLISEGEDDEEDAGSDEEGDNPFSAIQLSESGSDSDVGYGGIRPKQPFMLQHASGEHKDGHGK
Sequence of Bromodomain-containing protein 3 (Q15059 whole entry, the tested form may be a part): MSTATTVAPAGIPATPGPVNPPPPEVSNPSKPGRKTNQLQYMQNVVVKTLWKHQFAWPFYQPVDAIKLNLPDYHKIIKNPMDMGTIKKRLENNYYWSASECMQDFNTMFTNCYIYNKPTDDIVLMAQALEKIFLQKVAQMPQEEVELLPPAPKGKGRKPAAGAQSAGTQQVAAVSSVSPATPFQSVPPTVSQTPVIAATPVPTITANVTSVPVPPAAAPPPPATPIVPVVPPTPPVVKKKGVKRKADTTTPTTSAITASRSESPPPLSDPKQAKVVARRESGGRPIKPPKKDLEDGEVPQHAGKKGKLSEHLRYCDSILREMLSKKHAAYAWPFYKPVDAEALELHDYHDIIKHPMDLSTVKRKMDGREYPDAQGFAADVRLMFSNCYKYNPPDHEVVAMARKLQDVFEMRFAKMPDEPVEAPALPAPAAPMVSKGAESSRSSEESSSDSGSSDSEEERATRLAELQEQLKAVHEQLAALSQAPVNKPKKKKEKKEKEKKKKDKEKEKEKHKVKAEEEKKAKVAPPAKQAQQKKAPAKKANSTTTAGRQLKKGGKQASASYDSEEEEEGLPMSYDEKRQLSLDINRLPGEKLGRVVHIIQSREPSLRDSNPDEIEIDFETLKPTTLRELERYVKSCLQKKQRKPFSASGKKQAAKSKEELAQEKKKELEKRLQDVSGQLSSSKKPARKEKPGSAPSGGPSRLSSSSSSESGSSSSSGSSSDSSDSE
Sequence of E3 ubiquitin-protein ligase TRIM33 (Q9UPN9 whole entry, the tested form may be a part): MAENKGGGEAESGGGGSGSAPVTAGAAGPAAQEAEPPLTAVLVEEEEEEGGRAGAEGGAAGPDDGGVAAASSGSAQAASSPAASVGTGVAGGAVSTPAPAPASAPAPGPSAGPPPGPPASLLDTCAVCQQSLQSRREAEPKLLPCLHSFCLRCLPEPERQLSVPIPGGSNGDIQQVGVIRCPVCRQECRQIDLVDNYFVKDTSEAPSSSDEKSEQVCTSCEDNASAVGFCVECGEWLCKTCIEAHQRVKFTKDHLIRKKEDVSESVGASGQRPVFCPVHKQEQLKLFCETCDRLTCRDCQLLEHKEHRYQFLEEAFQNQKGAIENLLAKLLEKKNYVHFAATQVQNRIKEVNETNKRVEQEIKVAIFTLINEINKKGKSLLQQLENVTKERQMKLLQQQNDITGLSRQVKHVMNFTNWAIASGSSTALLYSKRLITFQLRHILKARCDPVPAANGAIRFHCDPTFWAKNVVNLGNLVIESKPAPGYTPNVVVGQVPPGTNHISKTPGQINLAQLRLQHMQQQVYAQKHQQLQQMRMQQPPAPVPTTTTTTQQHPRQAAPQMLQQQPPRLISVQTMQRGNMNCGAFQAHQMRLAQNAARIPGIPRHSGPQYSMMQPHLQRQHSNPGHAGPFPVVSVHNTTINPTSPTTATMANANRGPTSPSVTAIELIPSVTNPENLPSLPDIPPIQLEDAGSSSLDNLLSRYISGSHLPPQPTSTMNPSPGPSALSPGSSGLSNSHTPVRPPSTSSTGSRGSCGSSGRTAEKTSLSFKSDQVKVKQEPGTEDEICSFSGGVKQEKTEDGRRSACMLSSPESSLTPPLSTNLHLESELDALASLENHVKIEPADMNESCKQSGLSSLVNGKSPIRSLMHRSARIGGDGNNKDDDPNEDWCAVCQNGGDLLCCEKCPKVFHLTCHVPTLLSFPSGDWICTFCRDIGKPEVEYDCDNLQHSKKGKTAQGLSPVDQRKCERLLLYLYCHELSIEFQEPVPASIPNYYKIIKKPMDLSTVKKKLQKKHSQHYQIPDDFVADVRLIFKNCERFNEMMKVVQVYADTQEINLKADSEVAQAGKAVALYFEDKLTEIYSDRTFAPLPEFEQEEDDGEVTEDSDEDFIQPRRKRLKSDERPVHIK
Sequence of Transcription intermediary factor 1-alpha (O15164 whole entry, the tested form may be a part): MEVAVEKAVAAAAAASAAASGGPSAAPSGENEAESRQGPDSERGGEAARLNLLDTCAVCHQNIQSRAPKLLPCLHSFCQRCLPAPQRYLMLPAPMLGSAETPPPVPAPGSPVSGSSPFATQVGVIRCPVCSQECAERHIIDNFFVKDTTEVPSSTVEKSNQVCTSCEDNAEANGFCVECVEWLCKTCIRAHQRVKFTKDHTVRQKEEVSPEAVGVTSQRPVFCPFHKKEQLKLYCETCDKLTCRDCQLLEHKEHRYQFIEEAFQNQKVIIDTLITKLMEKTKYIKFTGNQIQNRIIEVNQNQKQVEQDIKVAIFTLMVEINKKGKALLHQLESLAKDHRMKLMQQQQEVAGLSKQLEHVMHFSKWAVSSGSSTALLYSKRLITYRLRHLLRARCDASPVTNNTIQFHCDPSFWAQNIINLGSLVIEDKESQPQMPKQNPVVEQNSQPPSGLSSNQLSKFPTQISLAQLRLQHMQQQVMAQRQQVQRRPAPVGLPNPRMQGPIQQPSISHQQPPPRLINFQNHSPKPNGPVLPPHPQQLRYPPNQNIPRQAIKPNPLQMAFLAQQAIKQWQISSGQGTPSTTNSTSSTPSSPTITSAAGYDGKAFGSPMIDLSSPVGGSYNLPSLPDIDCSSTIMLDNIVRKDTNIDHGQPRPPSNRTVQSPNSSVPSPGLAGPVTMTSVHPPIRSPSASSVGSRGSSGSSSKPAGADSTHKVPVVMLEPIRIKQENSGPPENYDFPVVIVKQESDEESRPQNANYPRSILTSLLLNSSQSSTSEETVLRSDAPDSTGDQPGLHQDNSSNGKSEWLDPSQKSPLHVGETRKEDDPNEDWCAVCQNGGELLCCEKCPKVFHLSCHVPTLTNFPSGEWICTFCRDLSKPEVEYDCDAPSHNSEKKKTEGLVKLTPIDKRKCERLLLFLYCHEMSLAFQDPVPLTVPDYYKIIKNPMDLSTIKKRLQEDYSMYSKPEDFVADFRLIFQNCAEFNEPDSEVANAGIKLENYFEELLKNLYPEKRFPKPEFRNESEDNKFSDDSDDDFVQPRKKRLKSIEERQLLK

Question: Which results are given for `COc1cc2c(cc1-c1c(C)noc1C)[nH]c1nc(C)nc(Nc3cc(C4CC4)nn3C)c12`?
Answer: IC50 (MDA-MB-231): 0.085 µM; concentration at 1 h [1]: 12600 ng/mL; inhibition in vivo at 50 mg/kg (RS4-11): 72.3%; Activity (Mus musculus): Non-Toxic; Kd [2]: 0.00052 µM; Kd [3]: 0.0008 µM; Kd [4]: > 5 µM; Kd [5]: > 5 µM; Kd [6]: > 5 µM; Kd (Peregrin): > 4 µM; Kd [7]: > 5 µM; Kd [8]: > 5 µM; Kd [9]: > 5 µM; Kd [10]: > 5 µM; Kd [11]: > 5 µM; Kd [12]: > 4 µM; Kd [13]: > 5 µM; Selectivity Index (Homo sapiens [14]): > 50; Selectivity Index (Homo sapiens [15]): > 50; Selectivity Index (Homo sapiens [16]): > 50; Selectivity Index (Homo sapiens [17]): > 50; Selectivity Index (Homo sapiens [18]): > 50; Selectivity Index (Homo sapiens [19]): > 50; Selectivity Index (Homo sapiens [20]): > 20; Selectivity Index (Homo sapiens [21]): > 20; Selectivity Index (Homo sapiens [22]): > 20; Selectivity Index (Homo sapiens [23]): > 20; IC50 [24]: 3.9 µM

Source: ChEMBL document CHEMBL4145654, “Structure-Based Discovery of CF53 as a Potent and Orally Bioavailable Bromodomain and Extra-Terminal (BET) Bromodomain Inhibitor” (J Med Chem, 2018)
